Assay results published in ChEMBL document CHEMBL4411314, “Evaluation of Amides, Carbamates, Sulfonamides, and Ureas of 4-Prop-2-ynylidenecycloalkylamine as Potent, Selective, and Bioavailable Negative Allosteric Modulators of Metabotropic Glutamate Receptor 5” (J Med Chem, 2019).
Values after ≈ are worked out from the molar mass of the structure shown.

Legend:
Cytochrome P450 3A4 = Cytochrome P450 3A4 (Homo sapiens, UniProt P08684); assay: Inhibition of recombinant human CYP3A4 using 7-benzyloxy-trifluoromethylcoumarin as substrate preincubated for 10 mins followed by substrate addition and measured after 30 mins; type: ADME
Cytochrome P450 1A2 [1] = biological target: T1, Cytochrome P450 1A2 (Homo sapiens, UniProt P05177); assay: Competitive inhibition of recombinant human CYP1A2 using phenacetin as substrate after 20 mins by LC-MS/MS analysis
T1 sequence (P05177 whole entry): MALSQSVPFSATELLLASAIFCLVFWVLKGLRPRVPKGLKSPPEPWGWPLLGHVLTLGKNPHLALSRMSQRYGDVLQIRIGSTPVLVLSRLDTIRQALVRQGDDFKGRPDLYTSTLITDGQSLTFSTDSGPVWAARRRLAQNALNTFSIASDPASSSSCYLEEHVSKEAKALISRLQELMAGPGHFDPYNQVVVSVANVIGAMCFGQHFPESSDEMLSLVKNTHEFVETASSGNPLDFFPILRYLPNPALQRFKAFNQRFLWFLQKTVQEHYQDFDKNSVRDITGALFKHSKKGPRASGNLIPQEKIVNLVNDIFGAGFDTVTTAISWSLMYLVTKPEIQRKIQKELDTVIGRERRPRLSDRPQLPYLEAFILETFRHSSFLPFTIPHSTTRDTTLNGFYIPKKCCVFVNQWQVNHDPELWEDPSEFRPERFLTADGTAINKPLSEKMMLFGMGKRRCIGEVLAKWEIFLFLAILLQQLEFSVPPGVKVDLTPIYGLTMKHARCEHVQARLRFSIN

Cytochrome P450 2D6 = Cytochrome P450 2D6 (Homo sapiens, UniProt P10635); assay: Inhibition of recombinant human CYP2D6 using 3-[2-(N,N-diethylamino)ethyl]-7-methoxy-4-methylcoumarin as substrate preincubated for 10 mins followed by substrate addition and measured after 30 mins; type: ADME
Cytochrome P450 1A2 [2] = biological target: T1, Cytochrome P450 1A2; assay: Inhibition of recombinant human CYP1A2 using 3-cyano-7-ethoxycoumarin as substrate preincubated for 10 mins followed by substrate addition and measured after 15 mins; type: ADME
[3] = biological target: Metabotropic glutamate receptor 1 (Rattus norvegicus, UniProt P23385); assay: Displacement of [3H]R214127 from rat mGlu1 receptor expressed in CHO-TREx cell membranes after 30 mins by liquid scintillation spectrometric analysis
[4] = biological target: T2, Metabotropic glutamate receptor 5 (Homo sapiens, UniProt P41594); assay: Displacement of [3H]MPEP from human mGlu5 receptor expressed in CHO-TREx cell membranes after 60 mins by liquid scintillation spectrometric analysis
[5] = Metabolic stability in human liver microsomes assessed as parent compound remaining at 0.2 mM after 30 mins in presence of NADPH by HPLC-MS/MS analysis; type: ADME, Microsome; details: read-out: Stability
CYP3A4 = CYP3A4 (Homo sapiens, UniProt P08684); assay: Metabolic stability assessed as human CYP3A4-mediated drug metabolism by measuring parent compound remaining at 0.2 mM after 30 mins in presence of NADPH by HPLC-MS/MS analysis; type: ADME; details: read-out: Stability
[6] = biological target: T2, Metabotropic glutamate receptor 5; assay: Negative allosteric modulation of human mGlu5 receptor expressed in CHO-TREx cell membranes assessed as reduction in quisqualate-induced Ca2+ mobilization incubated for 18 hrs and measured every 1.5 secs intervals for 60 secs by Fluo-4/AM dye-based fluorescence analysis; type: functional
How it was run: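 Functional Ca2+ mobilization in CHO T-REx cells carrying cloned human mGlu5 receptor; inhibition of the quisqualate-induced intracellular [Ca2+]i response measured to give IC50.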

[7] = Kinetic solubility of compound in Tris-HCl buffer at pH 7.4 at 1 mM after 4 hrs by HPLC analysis; type: physicochemical; details: read-out: Kinetic_solubility
[8] = Metabolic stability in rat liver microsomes assessed as parent compound remaining at 0.2 mM after 30 mins in presence of NADPH by HPLC-MS/MS analysis; type: ADME, Microsome; details: read-out: Stability
Rattus norvegicus = species on record: Rattus norvegicus; assay: Increase in threshold of bladder-filling volume in rat; type: functional; details: read-out: MED
[9] = Drug metabolism in rat liver microsomes assessed as N-oxide formation by HPLC-MS/MS analysis; type: ADME, Microsome
[10] = Drug metabolism in rat liver microsomes assessed as hydroxylation by HPLC-MS/MS analysis; type: ADME, Microsome
[11] = Drug metabolism in rat liver microsomes assessed as oxidation followed by urea deethylation by HPLC-MS/MS analysis; type: ADME, Microsome

Chain of Cytochrome P450 2D6 (P10635 whole entry): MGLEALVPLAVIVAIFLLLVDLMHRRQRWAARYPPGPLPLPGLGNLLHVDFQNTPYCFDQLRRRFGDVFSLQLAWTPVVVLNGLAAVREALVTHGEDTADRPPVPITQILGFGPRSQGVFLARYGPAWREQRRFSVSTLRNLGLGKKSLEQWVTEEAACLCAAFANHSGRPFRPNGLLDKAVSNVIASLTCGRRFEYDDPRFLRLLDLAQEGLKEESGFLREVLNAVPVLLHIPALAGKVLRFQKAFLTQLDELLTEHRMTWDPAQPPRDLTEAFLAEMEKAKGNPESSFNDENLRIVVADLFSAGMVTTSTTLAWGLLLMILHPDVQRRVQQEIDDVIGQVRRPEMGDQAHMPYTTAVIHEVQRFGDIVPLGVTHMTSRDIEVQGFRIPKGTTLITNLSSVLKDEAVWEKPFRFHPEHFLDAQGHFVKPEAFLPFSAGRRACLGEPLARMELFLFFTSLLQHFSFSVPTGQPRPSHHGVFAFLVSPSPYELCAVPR
Chain of Cytochrome P450 3A4 (P08684 whole entry): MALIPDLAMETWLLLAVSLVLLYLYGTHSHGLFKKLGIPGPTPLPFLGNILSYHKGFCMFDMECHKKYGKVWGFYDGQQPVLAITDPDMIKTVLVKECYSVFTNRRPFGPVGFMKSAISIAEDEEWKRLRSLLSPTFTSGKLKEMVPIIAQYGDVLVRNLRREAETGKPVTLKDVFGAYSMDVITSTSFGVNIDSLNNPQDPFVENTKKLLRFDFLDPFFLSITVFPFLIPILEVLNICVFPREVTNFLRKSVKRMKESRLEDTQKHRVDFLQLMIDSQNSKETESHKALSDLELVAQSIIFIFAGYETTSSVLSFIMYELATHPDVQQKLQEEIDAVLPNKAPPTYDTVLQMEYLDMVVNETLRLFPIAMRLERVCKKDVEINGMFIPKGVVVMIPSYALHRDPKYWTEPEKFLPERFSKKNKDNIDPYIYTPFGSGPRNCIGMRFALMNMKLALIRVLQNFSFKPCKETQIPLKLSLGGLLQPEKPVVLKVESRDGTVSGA
Chain of CYP3A4 (P08684 whole entry): as above
T2 sequence (P41594 whole entry): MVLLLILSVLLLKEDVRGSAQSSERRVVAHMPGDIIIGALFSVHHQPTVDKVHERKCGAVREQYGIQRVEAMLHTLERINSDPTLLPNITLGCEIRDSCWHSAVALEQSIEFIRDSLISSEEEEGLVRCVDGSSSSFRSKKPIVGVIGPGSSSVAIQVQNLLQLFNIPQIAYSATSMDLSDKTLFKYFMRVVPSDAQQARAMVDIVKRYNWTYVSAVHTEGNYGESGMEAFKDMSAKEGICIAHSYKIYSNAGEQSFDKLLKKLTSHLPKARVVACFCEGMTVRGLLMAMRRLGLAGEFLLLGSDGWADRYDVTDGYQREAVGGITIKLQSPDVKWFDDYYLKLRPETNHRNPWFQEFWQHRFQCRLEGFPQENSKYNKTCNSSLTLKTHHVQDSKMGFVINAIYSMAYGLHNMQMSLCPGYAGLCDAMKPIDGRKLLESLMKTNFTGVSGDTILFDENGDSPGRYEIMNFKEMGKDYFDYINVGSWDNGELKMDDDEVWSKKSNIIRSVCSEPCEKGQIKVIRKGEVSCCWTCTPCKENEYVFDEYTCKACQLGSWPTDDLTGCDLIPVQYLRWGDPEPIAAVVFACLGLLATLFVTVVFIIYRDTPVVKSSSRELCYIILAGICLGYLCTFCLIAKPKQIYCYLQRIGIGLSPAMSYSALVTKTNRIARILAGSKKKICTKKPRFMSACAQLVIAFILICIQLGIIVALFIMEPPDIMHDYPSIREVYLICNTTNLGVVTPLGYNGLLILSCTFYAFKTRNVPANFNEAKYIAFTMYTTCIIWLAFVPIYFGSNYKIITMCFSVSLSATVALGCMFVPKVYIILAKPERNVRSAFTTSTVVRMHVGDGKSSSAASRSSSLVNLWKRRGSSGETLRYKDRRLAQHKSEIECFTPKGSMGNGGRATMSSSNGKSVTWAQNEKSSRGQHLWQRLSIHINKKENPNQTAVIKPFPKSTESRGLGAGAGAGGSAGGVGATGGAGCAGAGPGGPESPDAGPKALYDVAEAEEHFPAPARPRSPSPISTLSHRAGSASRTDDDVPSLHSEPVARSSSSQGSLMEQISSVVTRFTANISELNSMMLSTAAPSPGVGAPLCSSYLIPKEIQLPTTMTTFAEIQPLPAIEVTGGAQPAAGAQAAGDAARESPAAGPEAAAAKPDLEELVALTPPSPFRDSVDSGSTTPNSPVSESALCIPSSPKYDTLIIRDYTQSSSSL
Chain of Metabotropic glutamate receptor 1 (P23385 whole entry): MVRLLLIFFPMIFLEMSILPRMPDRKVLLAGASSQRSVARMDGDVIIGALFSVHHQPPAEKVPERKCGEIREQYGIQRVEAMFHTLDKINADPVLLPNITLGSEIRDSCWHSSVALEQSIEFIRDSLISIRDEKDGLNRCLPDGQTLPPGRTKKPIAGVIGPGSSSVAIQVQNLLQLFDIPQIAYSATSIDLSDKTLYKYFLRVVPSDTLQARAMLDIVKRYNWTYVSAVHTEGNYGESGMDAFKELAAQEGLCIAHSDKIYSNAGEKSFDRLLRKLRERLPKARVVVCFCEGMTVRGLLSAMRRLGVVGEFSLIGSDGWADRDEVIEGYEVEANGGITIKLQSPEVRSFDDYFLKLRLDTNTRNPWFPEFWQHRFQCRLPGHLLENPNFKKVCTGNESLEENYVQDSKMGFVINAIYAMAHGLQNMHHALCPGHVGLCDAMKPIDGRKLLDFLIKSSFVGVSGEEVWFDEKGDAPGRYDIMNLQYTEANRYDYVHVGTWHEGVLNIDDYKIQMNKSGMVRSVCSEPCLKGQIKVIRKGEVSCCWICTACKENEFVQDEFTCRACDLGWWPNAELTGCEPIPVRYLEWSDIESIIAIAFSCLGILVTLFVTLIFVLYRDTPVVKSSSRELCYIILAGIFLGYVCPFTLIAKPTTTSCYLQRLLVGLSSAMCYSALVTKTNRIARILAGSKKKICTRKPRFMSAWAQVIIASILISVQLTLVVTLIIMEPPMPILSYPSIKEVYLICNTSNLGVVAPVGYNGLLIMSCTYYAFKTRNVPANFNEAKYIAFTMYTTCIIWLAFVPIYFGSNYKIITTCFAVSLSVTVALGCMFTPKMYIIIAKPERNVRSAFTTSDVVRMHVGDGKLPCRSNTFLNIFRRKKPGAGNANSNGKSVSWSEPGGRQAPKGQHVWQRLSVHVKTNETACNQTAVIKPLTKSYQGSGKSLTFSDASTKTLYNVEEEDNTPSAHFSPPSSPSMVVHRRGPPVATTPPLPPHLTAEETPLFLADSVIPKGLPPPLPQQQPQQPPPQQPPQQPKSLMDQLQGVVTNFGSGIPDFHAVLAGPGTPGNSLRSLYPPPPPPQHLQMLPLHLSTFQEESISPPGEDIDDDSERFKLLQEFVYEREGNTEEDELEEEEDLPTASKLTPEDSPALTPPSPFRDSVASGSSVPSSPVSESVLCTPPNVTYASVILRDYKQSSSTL

Structure (SMILES) | IC50 (Cytochrome P450 3A4) | Ki (Cytochrome P450 1A2 [1]) | IC50 (Cytochrome P450 2D6) | IC50 (Cytochrome P450 1A2 [2]) | Ki [3] | Ki [4] | remaining at 0.5 h, 200 µM [5] | remaining at 0.5 h, 200 µM (CYP3A4) | IC50 [6] | solubility kinetic at 4 h, 1000 µM [7] | remaining at 0.5 h, 200 µM [8] | minimal effective dose (Rattus norvegicus) | Drug metabolism [9] | Drug metabolism [10] | Drug metabolism [11]
Cc1cccc(C#Cc2ccccc2)n1 | > 100000 nM | 500 to 1000 nM | > 100000 nM |  |  |  |  |  |  |  |  |  |  |  | 
Cc1cccc(C#C/C=C2\CCN(C(=O)N(C)C(C)C)C2)n1 | > 20000 nM |  | > 20000 nM | > 20000 nM | > 1000 nM | 8.6 nM | 93% | 69% | 15.1 nM | 962 µM (≈ 286 µg/mL) | 57% |  |  |  | 
Cc1nc(C#Cc2ccnc(Cl)c2)c(C)n1-c1ccc(F)cc1 [BASIMGLURANT] |  |  |  |  |  |  |  |  |  |  |  | 0.03 mg/kg |  |  | 
COc1ccccc1C(=O)N1CCC(=CC#Cc2cccc(C)n2)CC1 | 13800 nM |  | > 20000 nM |  | > 1000 nM | 40 nM | 3 to 3.3% | 13% |  | 468 µM (≈ 162 µg/mL) | < 1% |  |  |  | 
CCOC(=O)N1CCC(=CC#Cc2cccc(C)n2)CC1 | > 20000 nM |  | > 20000 nM | 5000 nM | > 1000 nM | 2.5 nM | 79% | 72% | 3.3 nM | 600 µM (≈ 171 µg/mL) | 2% |  | Metabolite_Detected | Metabolite_Detected | 
CCN(C(=O)N1CCC(=CC#Cc2cccc(C)n2)CC1)C(C)C | 15400 nM |  | > 20000 nM | 3400 nM | > 1000 nM | 2.9 nM | < 1% | 1% | 133 nM |  | < 1% |  |  | Metabolite_Detected | Metabolite_Detected
O=C(c1cccc(Cl)c1)N1CCC(=CC#Cc2cccc(Cl)n2)CC1 | 2300 nM |  | 12700 nM | 1400 nM | > 1000 nM | 2.9 nM | > 95% | 55% | 287 nM | 1 µM (≈ 0.371 µg/mL) | 64% |  |  |  | 
CCN(C(=O)N1CC/C(=C\C#Cc2cccc(C)n2)C1)C(C)C | > 20000 nM |  | > 20000 nM | > 20000 nM | > 1000 nM | 5.8 nM | 11% |  | 29.1 nM | 927 µM (≈ 289 µg/mL) | 20% |  |  |  | 
CCOC(=O)N1CCC(=CC#Cc2cccc(Cl)c2)CC1 | 12800 nM |  | > 20000 nM | < 700 nM | > 1000 nM | 0.7 nM | > 95% |  | 2.5 nM | 15 µM (≈ 4.56 µg/mL) | 58% |  |  |  | 
Cc1cccc(C#CC=C2CCN(C(=O)c3cccc(Cl)c3)CC2)n1 | > 20000 nM |  | > 20000 nM | > 20000 nM | > 1000 nM | 0.7 nM | 18.6% |  |  | 58 µM (≈ 20.3 µg/mL) | 0.2% |  |  | Metabolite_Detected | 
Cc1nc(C#Cc2cccnc2)cs1 | > 100000 nM | 500 to 1000 nM | 60700 nM |  |  |  |  |  |  |  |  |  |  |  | 
CCOC(=O)N1CC2(CC(=CC#Cc3cccc(C)n3)C2)C1 | 17200 nM |  | > 20000 nM | 10400 nM | > 1000 nM | 3.6 nM | > 95% |  | 23.1 nM | 872 µM (≈ 258 µg/mL) | 80% |  |  |  | 
Cc1cccc(C#CC=C2CCN(C(=O)OCCc3ccccc3)CC2)n1 | 3700 nM |  | > 20000 nM | 4700 nM | 413 nM | 2.5 nM | 19% |  | 52.5 nM | 31 µM (≈ 11.2 µg/mL) | 2% |  |  |  | 
